Assay outcomes from PubChem BioAssay.
The list is not random: actives were taken first. Their share in the collection is about 3.1%.
hERG rescue – hERG rescue from dofetilide block, primary screen, cell-based, CHO-hERG, FluxOR thallium flux, dofetilide IC70 | dofetilide IC70 present | AID 1511, 2009 | actives 0.51% (n = 310,000) | activation (rescue from dofetilide block), less the hit threshold, % at 10 µM | Voltage-gated inwardly rectifying potassium channel KCNH2 (Homo sapiens), Q12809;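 active = activation above the mean of controls blocked by dofetilide plus 5 SD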;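 also: thallium influx through hERG after potassium depolarization seen as dye fluorescence rise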
Target sequence (Q12809 whole entry, looked up): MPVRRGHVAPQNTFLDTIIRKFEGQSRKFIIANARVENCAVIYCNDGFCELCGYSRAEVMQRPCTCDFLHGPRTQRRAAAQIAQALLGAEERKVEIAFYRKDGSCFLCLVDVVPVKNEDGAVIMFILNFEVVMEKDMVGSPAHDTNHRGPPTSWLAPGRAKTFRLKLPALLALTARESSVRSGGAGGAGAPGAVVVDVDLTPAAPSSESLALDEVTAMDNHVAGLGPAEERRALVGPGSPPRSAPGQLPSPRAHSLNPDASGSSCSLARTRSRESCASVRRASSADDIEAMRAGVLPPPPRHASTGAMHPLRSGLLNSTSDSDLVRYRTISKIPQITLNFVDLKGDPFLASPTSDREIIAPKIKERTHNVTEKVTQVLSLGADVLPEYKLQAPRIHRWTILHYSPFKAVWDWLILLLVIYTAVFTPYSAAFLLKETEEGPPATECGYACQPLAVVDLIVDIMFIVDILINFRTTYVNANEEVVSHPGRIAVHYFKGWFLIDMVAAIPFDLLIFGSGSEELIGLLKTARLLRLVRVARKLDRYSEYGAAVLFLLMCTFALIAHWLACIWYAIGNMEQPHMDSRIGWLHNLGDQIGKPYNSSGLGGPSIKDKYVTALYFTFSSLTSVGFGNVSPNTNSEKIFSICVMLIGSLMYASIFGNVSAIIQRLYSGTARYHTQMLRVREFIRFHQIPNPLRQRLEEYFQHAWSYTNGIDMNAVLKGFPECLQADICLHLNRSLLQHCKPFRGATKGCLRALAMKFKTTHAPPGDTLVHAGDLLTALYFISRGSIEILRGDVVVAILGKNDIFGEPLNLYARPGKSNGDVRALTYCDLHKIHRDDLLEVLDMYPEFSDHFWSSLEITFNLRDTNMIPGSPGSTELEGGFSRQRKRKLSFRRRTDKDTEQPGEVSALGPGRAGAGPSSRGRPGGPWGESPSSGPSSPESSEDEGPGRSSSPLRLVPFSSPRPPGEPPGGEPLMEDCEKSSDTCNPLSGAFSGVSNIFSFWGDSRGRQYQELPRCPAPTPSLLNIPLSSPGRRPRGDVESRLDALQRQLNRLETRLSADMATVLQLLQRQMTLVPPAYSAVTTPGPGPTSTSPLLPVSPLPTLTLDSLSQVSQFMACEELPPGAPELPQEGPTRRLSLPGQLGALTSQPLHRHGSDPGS
KCNQ1 block – inhibitors of human KCNQ1 channel, primary screen, cell-based, thallium flux, high-throughput; B-score at 10 µM; CHO-K1 KCNQ1, FluxOR thallium flux fluorescence; stronger effect = higher value; actives 1.3% (n = 310,000); Potassium voltage-gated channel subfamily KQT member 1 (Homo sapiens), P51787;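 active = compounds whose thallium flux B-score, printed positive for inhibition, exceeds three library SD while starting fluorescence stays within three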;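 also: channel opened by potassium depolarization with thallium stimulus after 20 min compound exposure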
KCNQ1 act – potentiators or activators of KCNQ1 channel, primary screen, cell-based, thallium flux, high-throughput | AID 2648, 2010 | actives 0.35% (n = 310,000) | CHO-K1 KCNQ1, thallium flux FluxOR fluorescence; stronger effect = higher value | B-score at 10 µM;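 active = fluorescence ratio B-score, a plate-corrected score, at least three library SD, with initial intensity B-score within 5 SD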
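Assay system: CHO-K1 cells stably expressing KCNQ1; Medium: assay buffer with matched DMSO; Also added: K+/Tl+ depolarizing stimulus; Dosing: single dose; Timing: dye 90 min, compound 20 min, room temperature; Measured by: kinetic FluxOR thallium fluorescence, 10-s 1-Hz baseline, 110-s post-stimulus read; Read-out: peak-minus-minimum fluorescence over initial fluorescence, negative-control normalized, B-scored.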
KCNK9 block – KCNK9 potassium channel inhibitors, primary screen, HEK293 cells, thallium flux; Potassium channel subfamily K member 9 (Homo sapiens), Q9NPC2; FluxOR thallium flux fluorescence; stronger effect = lower value; B-score at 10 µM; actives 1.2% (n = 310,000); AID 488922, 2010;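 active = ratio B-score over 3 SD below the library mean, with starting fluorescence within 5 SD of its mean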;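 also: negative B-score means less thallium flux so channel inhibition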
KCNK3 inh – human KCNK3 channel inhibitors, primary screen, CHO cells, FluxOR thallium flux, B-score. actives 0.84% (n = 340,000). AID 602410, 2012. B-score at 10 µM. FluxOR fluorescence; stronger effect = lower value;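 active = B-score under library mean minus 4 SD, starting fluorescence ratio at most library mean plus 5 SD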;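 also: more negative B-score means stronger inhibition of thallium flux through KCNK3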
KCNK9 block conf – KCNK9 potassium channel inhibitors, confirmation, HEK293 cells, thallium flux, duplicate; shares compounds with KCNK9 block; FluxOR thallium flux fluorescence; inhibition, % at 10 µM; actives 43% (n = 4,900);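 active = thallium signal inhibited by more than 5 SD of the compound-free buffer control wells, on both duplicate plates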
Kir2-1 spec – mouse Kir2.1 channel inhibition, confirmation, selectivity assay for KCNK9 modulator project, cell-based, HEK293, thallium flux | shares compounds with KCNK9 block | Kir2.1 cells, FluxOR thallium flux fluorescence | inhibition, % at 10 µM | actives 4% (n = 4,900);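 active = thallium signal drop more than 5 SD beyond the mean of the no-compound control wells, seen in both duplicate plates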;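 also: signal is fluorescence rise after thallium addition divided by baseline fluorescence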
HEK293 Tl ctr – thallium flux in non-induced HEK293 cells, confirmation, counter-screen for KCNK9 inhibitor project, cell-based, second counter screen, non-induced KCNK9-HEK293 | shares compounds with KCNK9 block | FluxOR thallium flux | inhibition, % at 10 µM | actives 40% (n = 4,900);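 active = thallium signal drop beyond 5 SD of the untreated control mean, on both duplicate plates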
Each line names hits and unclear results; the compound was inactive in the other large screens (follow-up assays come after a bar, where shown).

Cc1cccc(NC(=O)C2CCCN2C(=O)NC2CCCCC2)c1 (stereo not drawn)	none
COc1cc(NC(=O)CSCC(=O)Nc2cc(OC)cc(OC)c2)cc(OC)c1	none (no result: KCNK3 inh)
CCOC(=O)[C@@H]1[C@H]2COc3ccc(Br)cc3[C@H]2N2C(=O)N(c3cccc(Cl)c3)C(=O)[C@]12C	KCNK9 block -11 | KCNK9 block conf 73% | Kir2-1 spec inactive | HEK293 Tl ctr 28%
COc1ccc2ccccc2c1CN1CCN(Cc2ccccc2)CC1	none | KCNK9 block conf inactive | Kir2-1 spec inactive | HEK293 Tl ctr inactive
N#Cc1nc(Cc2cccc3ccccc23)oc1NCc1ccco1	KCNK9 block -11 | KCNK9 block conf 40% | Kir2-1 spec inactive | HEK293 Tl ctr 38%
N#CC1(Nc2ccc([N+](=O)[O-])cc2)CCCC1	none (no result: hERG rescue, KCNQ1 block, KCNQ1 act, KCNK9 block)
Cc1cc2ccccn2c1C(=O)c1nc(NCc2ccccc2)ncc1Cl	none | KCNK9 block conf inactive | Kir2-1 spec inactive | HEK293 Tl ctr 26%
COc1ccc2c(=O)c(-c3ccc(C)cc3)c(-c3ccccc3)oc2c1	none (no result: hERG rescue, KCNQ1 block, KCNQ1 act, KCNK9 block)
O=C(Nc1ccc(Cl)cc1)Nc1nnc(-c2ccncc2)s1	none
COC(=O)c1cccc(NC(=O)c2cc3ccccc3o2)c1	none
CCC(=O)n1nc(NCc2ccccc2OC)nc1NCc1ccccc1OC	KCNQ1 block 8 | KCNK9 block conf inactive | Kir2-1 spec inactive | HEK293 Tl ctr inactive
Cc1cnc(=O)[nH]c1SCc1ccc(C(F)(F)F)cc1	none
O=C(NC1CCCCC1)[C@H](CSCc1ccccc1)N1Cc2ccccc2C1=O	none | KCNK9 block conf inactive | Kir2-1 spec inactive | HEK293 Tl ctr inactive
CCn1ncc(/C=N\NC(=O)c2ccc3c(c2)c(C)c(C)n3Cc2ccccc2)c1C	KCNK9 block -18 | KCNK9 block conf 60% | Kir2-1 spec inactive | HEK293 Tl ctr 30%
O=C(NCc1c[nH]c2ccccc12)c1ccccc1	none
O=C(NCc1ccc(F)cc1)c1cc(-c2ccncc2)nc2ccccc12	none
Cc1ccc(NS(=O)(=O)c2cc([N+](=O)[O-])ccc2N/N=C/c2sc(N3CCOCC3)nc2-c2ccccc2)c(C)c1	none
O=C(Nc1cccnc1Cl)c1ccc(Cl)cc1	none
COc1ccc(C2CC(=O)CCN2S(=O)(=O)c2ccc(C)cc2)cc1 (stereo not drawn)	none (no result: hERG rescue, KCNQ1 block, KCNQ1 act, KCNK9 block)
COc1cc(C(=O)NCc2ccc3c(c2)OCO3)ccc1OCc1c(C)noc1C	none
CC(C)=CCC12Oc3cc(O)ccc3C1(O)Oc1cc3c(c(O)c1C2=O)C=CC(C)(C)O3 (stereo not drawn)	KCNK9 block -8.26 (no result: KCNK3 inh) | KCNK9 block conf inactive | Kir2-1 spec inactive | HEK293 Tl ctr 24.5%
Cc1ccc(S(=O)(=O)n2nc(OC(=O)c3c(F)cccc3Cl)cc2N)cc1	KCNK9 block -19.5 | KCNK9 block conf 61.0% | Kir2-1 spec inactive | HEK293 Tl ctr 36.5%
